Measurements published in ChEMBL document CHEMBL4190210, “Derivatives of the Lignan 7'-Hydroxymatairesinol with Antioxidant Properties and Enhanced Lipophilicity” (J Nat Prod, 2017).

Test: Lipophilicity, log Kw of the compound by reversed-phase UHPLC analysis
Type: physicochemical
Conditions: water/acetonitrile
Method in brief: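 Binary elution with water and acetonitrile, each containing 0.1% formic acid. Detection by UV at 254 nm and by negative/positive ESIMS selected ion monitoring.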

SMILES | logKw
CCCCCCCCCCCCCCCCCC(=O)O[C@H](c1ccc(O)c(OC)c1)[C@H]1COC(=O)[C@@H]1Cc1ccc(O)c(OC)c1 | 5.43
CCCCCCCCCCCC(=O)O[C@@H](c1ccc(O)c(OC)c1)[C@H]1COC(=O)[C@@H]1Cc1ccc(O)c(OC)c1 | 3.68
CCCCCCCCCCCC(=O)O[C@H](c1ccc(O)c(OC)c1)[C@H]1COC(=O)[C@@H]1Cc1ccc(O)c(OC)c1 | 3.63
CCCCCCCCCCCCCCCCCC(=O)O[C@@H](c1ccc(O)c(OC)c1)[C@H]1COC(=O)[C@@H]1Cc1ccc(O)c(OC)c1 | 5.5
CCCCCCCC(=O)O[C@H](c1ccc(O)c(OC)c1)[C@H]1COC(=O)[C@@H]1Cc1ccc(O)c(OC)c1 | 3.06
CCCCCCCC(=O)O[C@@H](c1ccc(O)c(OC)c1)[C@H]1COC(=O)[C@@H]1Cc1ccc(O)c(OC)c1 | 3.12
COc1cc(C[C@H]2C(=O)OC[C@@H]2[C@H](O)c2ccc(O)c(OC)c2)ccc1O [HYDROXYMATAIRESINOL] | 1.49

Test: Lipophilicity, log P of the compound
Type: physicochemical
Conditions: octanol/water

SMILES | logP
CCCCCCCCOC(=O)c1cc(O)c(O)c(O)c1 [OCTYL_GALLATE] | 4.1

Test: Antioxidant activity assessed as DPPH radical scavenging activity at test compound/DPPH volume ratio 1:1 after 1 hr by UV-spectrophotometric method
Type: functional
Conditions: not given
Method in brief: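 DPPH 200 µM in methanol. Antioxidant stocks were 1 mM in methanol, diluted to 2–200 µM. The reaction was started by adding 1 mL DPPH solution to 1 mL antioxidant solution (1:1). Samples were incubated 1 h, an interval chosen from a time-course study.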

SMILES | IC50 [µM]
CCCCCCCC(=O)OC(c1ccc(O)c(OC)c1)[C@H]1COC(=O)[C@@H]1Cc1ccc(O)c(OC)c1 (stereo partly specified) | 24.1
CCCCCCCCCCCC(=O)OC(c1ccc(O)c(OC)c1)[C@H]1COC(=O)[C@@H]1Cc1ccc(O)c(OC)c1 (stereo partly specified) | 24.5
CCCCCCCCCCCCCCCCCC(=O)OC(c1ccc(O)c(OC)c1)[C@H]1COC(=O)[C@@H]1Cc1ccc(O)c(OC)c1 (stereo partly specified) | 25.2
Cc1c(C)c2c(c(C)c1O)CC[C@@](C)(CCC[C@H](C)CCC[C@H](C)CCCC(C)C)O2 (racemic) [ALPHA-TOCOPHEROL] | 23.5
O=C1O[C@H]([C@@H](O)CO)C(O)=C1O [ASCORBIC ACID] | 20.3
Cc1cc(C(C)(C)C)c(O)c(C(C)(C)C)c1 [BUTYLATED HYDROXYTOLUENE] | 34
COc1cc(C[C@H]2C(=O)OC[C@@H]2[C@H](O)c2ccc(O)c(OC)c2)ccc1O [HYDROXYMATAIRESINOL] | 20

Test: Antioxidant activity assessed as DPPH radical scavenging activity at test compound/DPPH volume ratio 3:1 incubated under dark condition for 30 mins by spectrophotometric method
Type: functional
Conditions: not given

SMILES | IC50 [µM]
O=C1O[C@H]([C@@H](O)CO)C(O)=C1O [ASCORBIC ACID] | 12.6
